Measured values reported in ChEMBL document CHEMBL3621046, “Discovery of a potent enoyl-acyl carrier protein reductase (FabI) inhibitor suitable for antistaphylococcal agent” (Bioorg Med Chem Lett, 2015).
Converted amounts (≈) assume the structure as drawn.

Columns and labels:
[1] = biological target: T1, Enoyl-[acyl-carrier-protein] reductase [NADPH] FabI (Staphylococcus aureus, UniProt Q6GI75); test: Inhibition of Staphylococcus aureus FabI assessed as reduction in inhibition of reduction of trans-2-octenoyl N-acetylcysteamine substrate by spectrophotometry
T1 sequence (Q6GI75 whole entry): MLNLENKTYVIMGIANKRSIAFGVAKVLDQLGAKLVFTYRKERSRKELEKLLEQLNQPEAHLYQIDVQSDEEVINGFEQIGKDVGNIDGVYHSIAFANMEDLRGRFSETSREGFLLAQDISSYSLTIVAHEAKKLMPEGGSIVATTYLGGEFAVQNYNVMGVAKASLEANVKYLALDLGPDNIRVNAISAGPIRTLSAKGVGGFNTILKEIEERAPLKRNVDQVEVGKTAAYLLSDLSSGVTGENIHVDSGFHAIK

[2] = test system: Staphylococcus aureus; test: Antibacterial activity against methicillin-resistant Staphylococcus aureus incubated for 18 hrs by agar dilution method; assay type: functional
Procedure, shortened: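 Agar dilution. Strains were grown 18 h at 37 °C with shaking in Fleisch extract broth (beef extract 1%, peptone 1%, NaCl 0.3%, Na₂HPO₄ 0.2%, pH 7.4–7.5), then diluted 100-fold. Plates incubated 37 °C, 18 h. MIC is the lowest concentration preventing growth.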

[3] = test system: Staphylococcus aureus; test: Antibacterial activity against Staphylococcus aureus incubated for 18 hrs by agar dilution method; assay type: functional
[4] = Terminal half life in ICR mouse at 10 mg/kg, po after 5 mins to 6 hrs; assay type: ADME, organism-based; details: in vivo, read-out: beta t1/2
[5] = Cmax in ICR mouse at 10 mg/kg, po after 5 mins to 6 hrs; assay type: ADME, organism-based; parameters: dose 10 mg/kg, route oral; details: in vivo
[6] = AUC (0 to infinity) in ICR mouse at 10 mg/kg, po after 5 mins to 6 hrs; assay type: ADME, organism-based; parameters: dose 10 mg/kg, time infinity, route oral; details: in vivo
[7] = Tmax in ICR mouse at 10 mg/kg, po after 5 mins to 6 hrs; assay type: ADME, organism-based; details: in vivo
[8] = Terminal half life in ICR mouse at 10 mg/kg, iv after 5 mins to 6 hrs; assay type: ADME, organism-based; details: in vivo, read-out: beta t1/2
[9] = AUClast in ICR mouse at 10 mg/kg, iv after 5 mins to 6 hrs; assay type: ADME, organism-based; parameters: time lower 0.083 hr, dose 10 mg/kg, time upper 6 hr, route intravenous; details: in vivo
[10] = Oral bioavailability in ICR mouse at 10 mg/kg after 5 mins to 6 hrs; assay type: ADME, organism-based; details: in vivo
[11] = AUC (0 to infinity) in ICR mouse at 10 mg/kg, iv after 5 mins to 6 hrs; assay type: ADME, organism-based; parameters: dose 10 mg/kg, time infinity, route intravenous; details: in vivo
[12] = AUClast in ICR mouse at 10 mg/kg, po after 5 mins to 6 hrs; assay type: ADME, organism-based; parameters: dose 10 mg/kg, time upper 6 hr, time lower 0.083 hr, route oral; details: in vivo
[13] = Clearance in ICR mouse at 10 mg/kg, iv after 5 mins to 6 hrs; assay type: ADME, organism-based; details: in vivo
[14] = Volume of distribution at steady state in ICR mouse at 10 mg/kg, iv after 5 mins to 6 hrs; assay type: ADME, organism-based; details: in vivo, read-out: Vdss
[15] = Mean residence time in ICR mouse at 10 mg/kg, iv after 5 mins to 6 hrs; assay type: ADME, organism-based; details: in vivo

Row | Structure (SMILES) | IC50 [1] | MIC [2] | MIC [3] | also measured
1 | O=c1cc(COc2ccccc2)[nH]cc1Oc1c(Cl)cccc1Cl | 4980 nM | 3.12 µg/mL (≈ 8.63 µM) | 3.12 µg/mL (≈ 8.63 µM) | 
2 | Cc1cc(Cl)ccc1Oc1coc(COc2ccccc2)cc1=O | 450 nM | 6.25 µg/mL (≈ 18.2 µM) | 1.56 µg/mL (≈ 4.56 µM) | 
3 | O=c1cc(/C=C/c2cccnc2)occ1Oc1ccc(Cl)cc1Cl | 2040 nM |  | > 20 µg/mL | 
4 | CC(=O)NC[C@H]1CN(c2ccc(N3CCOCC3)c(F)c2)C(=O)O1 [LINEZOLID] |  | 0.781 µg/mL (≈ 2.32 µM) |  | 
5 | Cc1cc(Cl)ccc1Oc1coc(/C=C/c2ccoc2)cc1=O | 2450 nM |  | > 20 µg/mL | 
6 | CCCCn1cc(Oc2ccc(C)cc2C)c(=O)cc1COc1ccccc1 | 1000 nM | 1.56 µg/mL (≈ 4.14 µM) | 0.781 µg/mL (≈ 2.07 µM) | 
7 | O=c1cc(/C=C/c2ccoc2)occ1Oc1c(Cl)cccc1Cl | 4120 nM |  | > 20 µg/mL | 
8 | Cc1ccc(Oc2coc(/C=C/c3ccoc3)cc2=O)c(C)c1 | 2290 nM |  | > 20 µg/mL | 
9 | CCCCn1cc(Oc2ccc(Cl)cc2C)c(=O)cc1COc1ccccc1 | 630 nM | 3.12 µg/mL (≈ 7.85 µM) | 3.12 µg/mL (≈ 7.85 µM) | 
10 | CCC/C=C/c1cc(=O)c(Oc2ccc(Cl)cc2C)co1 | 6440 nM |  | > 20 µg/mL | 
11 | O=c1cc(COc2ccccc2)occ1Oc1ccc(Cl)cc1Cl | 680 nM | 6.25 µg/mL (≈ 17.2 µM) | 3.12 µg/mL (≈ 8.6 µM) | 
12 | O=c1cc(/C=C/c2ccccc2)occ1Oc1cccc(Cl)c1Cl | 6730 nM |  | > 20 µg/mL | 
13 | O=c1cc(/C=C/c2ccccc2)occ1Oc1c(Cl)cccc1Cl | 4790 nM |  | > 20 µg/mL | 
14 | Cc1cc(Cl)ccc1Oc1cn(C2CC2)c(COc2ccccc2)cc1=O | 470 nM | 0.781 µg/mL (≈ 2.05 µM) | 0.391 µg/mL (≈ 1.02 µM) | 
15 | Cc1cc(Cl)ccc1Oc1coc(/C=C/c2cccnc2)cc1=O | 2940 nM |  | > 20 µg/mL | 
16 | Cc1ccc(Oc2coc(COc3ccccc3)cc2=O)c(C)c1 | 380 nM | 1.56 µg/mL (≈ 4.85 µM) | 1.56 µg/mL (≈ 4.85 µM) | 
17 | Cc1cc(Cl)ccc1Oc1c[nH]c(COc2ccccc2)cc1=O | 400 nM | 1.56 µg/mL (≈ 4.57 µM) | 1.56 µg/mL (≈ 4.57 µM) | 
18 | O=c1cc(COc2ccccc2)[nH]cc1Oc1cccc(Cl)c1Cl | 840 nM | 1.56 µg/mL (≈ 4.32 µM) | 1.56 µg/mL (≈ 4.32 µM) | 
19 | Cc1ccc(Oc2coc(/C=C/c3ccccc3)cc2=O)c(C)c1 | 5330 nM |  | > 20 µg/mL | 
20 | O=c1cc(COc2ccccc2)occ1Oc1c(Cl)cccc1Cl | 1420 nM | 12.5 µg/mL (≈ 34.4 µM) | 6.25 µg/mL (≈ 17.2 µM) | 
21 | O=c1cc(COc2ccccc2)occ1Oc1cccc(Cl)c1Cl | 1250 nM | 12.5 µg/mL (≈ 34.4 µM) | 6.25 µg/mL (≈ 17.2 µM) | 
22 | Cc1cc(Cl)ccc1Oc1coc(/C=C/c2ccco2)cc1=O | 3890 nM |  | > 20 µg/mL | 
23 | O=c1cc(COc2ccccc2)n(C2CC2)cc1Oc1ccc(Cl)cc1Cl | 480 nM | 1.56 µg/mL (≈ 3.89 µM) | 1.56 µg/mL (≈ 3.89 µM) | 
24 | Cc1ccc(Oc2cn(C)c(COc3ccccc3)cc2=O)c(C)c1 | 80 nM | 0.049 µg/mL (≈ 0.146 µM) | 0.049 µg/mL (≈ 0.146 µM) | half-life [4]: 33.9 min; Cmax [5]: 4040 ng/mL; AUC(0-inf) [6]: 2490 ng·h/mL; Tmax [7]: 5 min; half-life [8]: 47.9 min; AUC(0-t) [9]: 5910 ng·h/mL; bioavailability [10]: 41.9%; AUC(0-inf) [11]: 5920 ng·h/mL; AUC(0-t) [12]: 2480 ng·h/mL; clearance [13]: 28.1 mL/min/kg; Vd [14]: 1.03 L/kg; MRT [15]: 36.5 min
25 | Cc1cc(Cl)ccc1Oc1cn(Cc2ccccc2)c(COc2ccccc2)cc1=O | 650 nM | 6.25 µg/mL (≈ 14.5 µM) | 3.12 µg/mL (≈ 7.24 µM) | 
26 | CCCCn1cc(Oc2ccc(Cl)cc2Cl)c(=O)cc1COc1ccccc1 | 1250 nM | 6.25 µg/mL (≈ 14.9 µM) | 6.25 µg/mL (≈ 14.9 µM) | 
27 | Cc1cc(Cl)ccc1Oc1cn(C)c(COc2ccccc2)cc1=O | 110 nM | 0.098 µg/mL (≈ 0.275 µM) | 0.098 µg/mL (≈ 0.275 µM) | 

Row | Structure (SMILES) | IC50 [1] | MIC [2] | MIC [3] | also measured
28 | O=c1cc(COc2ccccc2)[nH]cc1Oc1ccc(Cl)cc1Cl | 1820 nM | 1.56 µg/mL (≈ 4.32 µM) | 0.781 µg/mL (≈ 2.16 µM) | 
29 | O=c1cc(COc2ccccc2)n(C2CC2)cc1Oc1c(Cl)cccc1Cl | 6430 nM | 3.12 µg/mL (≈ 7.77 µM) | 3.12 µg/mL (≈ 7.77 µM) | 
30 | COCc1cc(=O)c(Oc2ccc(Cl)cc2)co1 | 5200 nM |  | 6.25 µg/mL (≈ 23.4 µM) | 
31 | Cn1cc(Oc2cccc(Cl)c2Cl)c(=O)cc1COc1ccccc1 | 220 nM | 0.195 µg/mL (≈ 0.518 µM) | 0.195 µg/mL (≈ 0.518 µM) | 
32 | Cn1cc(Oc2cccc([N+](=O)[O-])c2Cl)c(=O)cc1COc1ccccc1 | 660 nM | 3.12 µg/mL (≈ 8.08 µM) | 0.781 µg/mL (≈ 2.02 µM) | 
33 | O=c1cc(COc2ccccc2)[nH]cc1Oc1cccc([N+](=O)[O-])c1Cl | 11700 nM |  | > 20 µg/mL | 
34 | Cc1cc(Cl)ccc1Oc1coc(/C=C/c2cccs2)cc1=O | 4570 nM |  | > 20 µg/mL | 
35 | Oc1cc(Cl)ccc1Oc1ccc(Cl)cc1Cl [TRICLOSAN] |  |  | 0.391 µg/mL (≈ 1.35 µM) | 
36 | O=c1cc(COc2ccccc2)n(C2CC2)cc1Oc1cccc(Cl)c1Cl | 1500 nM | 6.25 µg/mL (≈ 15.5 µM) | 3.12 µg/mL (≈ 7.77 µM) | 
37 | O=c1cc(COc2ccccc2)n(C2CC2)cc1Oc1cccc([N+](=O)[O-])c1Cl | 17600 nM |  | > 20 µg/mL | 
38 | O=c1cc(/C=C/c2ccccc2)occ1Oc1ccc(Cl)cc1Cl | 4530 nM |  | > 20 µg/mL | 
39 | Cc1cc(Cl)ccc1Oc1coc(/C=C/c2ccc[nH]2)cc1=O | 5820 nM |  | > 20 µg/mL | 
40 | O=c1cc(/C=C/c2cccnc2)occ1Oc1cccc(Cl)c1Cl | 3440 nM |  | > 20 µg/mL | 
41 | Cc1ccc(Oc2coc(/C=C/c3cccnc3)cc2=O)c(C)c1 | 3480 nM |  | > 20 µg/mL | 
42 | O=c1cc(/C=C/c2ccoc2)occ1Oc1cccc(Cl)c1Cl | 5680 nM |  | > 20 µg/mL | 
43 | Cc1cc(Cl)ccc1Oc1coc(/C=C/C(C)C)cc1=O | 5780 nM |  | > 20 µg/mL | 
44 | O=c1cc(/C=C/c2cccnc2)occ1Oc1c(Cl)cccc1Cl | 3740 nM |  | > 20 µg/mL | 
45 | O=c1cc(/C=C/c2ccoc2)occ1Oc1ccc(Cl)cc1Cl | 1890 nM |  | > 20 µg/mL | 
46 | Cc1cc(Cl)ccc1Oc1coc(/C=C/c2ccsc2)cc1=O | 3120 nM |  | > 20 µg/mL | 
47 | Cc1ccc(Oc2c[nH]c(COc3ccccc3)cc2=O)c(C)c1 | 1140 nM | 1.56 µg/mL (≈ 4.86 µM) | 0.781 µg/mL (≈ 2.43 µM) | 
48 | Cc1c(Oc2coc(COc3ccccc3)cc2=O)cccc1[N+](=O)[O-] | 3520 nM | 12.5 µg/mL (≈ 35.4 µM) | 12.5 µg/mL (≈ 35.4 µM) | 
49 | Cc1ccc(Oc2cn(C3CC3)c(COc3ccccc3)cc2=O)c(C)c1 | 3170 nM | 1.56 µg/mL (≈ 4.32 µM) | 0.391 µg/mL (≈ 1.08 µM) | 
50 | Cc1cc(Cl)ccc1Oc1coc(/C=C/c2ccccc2)cc1=O | 4880 nM |  | > 20 µg/mL | 
51 | Cn1cc(Oc2c(Cl)cccc2Cl)c(=O)cc1COc1ccccc1 | 720 nM | 0.195 µg/mL (≈ 0.518 µM) | 0.195 µg/mL (≈ 0.518 µM) | 
52 | Cn1cc(Oc2ccc(Cl)cc2Cl)c(=O)cc1COc1ccccc1 | 120 nM | 0.195 µg/mL (≈ 0.518 µM) | 0.195 µg/mL (≈ 0.518 µM) | 
53 | Cc1ccc(Oc2cn(Cc3ccccc3)c(COc3ccccc3)cc2=O)c(C)c1 | 2690 nM | 3.12 µg/mL (≈ 7.59 µM) | 1.56 µg/mL (≈ 3.8 µM) | 
54 | O=c1cc(COc2ccccc2)n(Cc2ccccc2)cc1Oc1ccc(Cl)cc1Cl | 1420 nM | 12.5 µg/mL (≈ 27.6 µM) | 6.25 µg/mL (≈ 13.8 µM) | 
